Screening data (PubChem)
CHO parental Ca: ATP-evoked calcium signal inhibitors, parental CHO, primary screen, counter-screen for OX1R antagonist project, cell-based, fluorescence, Fluo-8 calcium dye; inhibition, % at 5.6 µM; 330,000 compounds, 0.63% hits; AID 463079, 2010; parental CHO-K1, ATP-induced calcium, Fluo-8 fluorescence;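 active = inhibition above that plate's mean sample inhibition plus 3 SD, cut at about 26% in these data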;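 note: 0% = ATP-challenged DMSO wells and 100% = DMSO wells without ATP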
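Material – parental CHO cells · Reagent – ATP stimulus · Compound – single nominal dose of 5.6 µM per compound · Detection – Fluo-8 fluorescence · Read-out basis – percent inhibition of calcium signal · Controls – ATP-challenged DMSO wells low, unchallenged DMSO wells high · Repeats – no replicates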
OX1R antag-1: antagonists of human orexin 1 receptor (OX1R); OX1R-expressing cells, FRET antagonist read-out; AID 485270, 2010; inhibition, % at 6.6 µM; 330,000 compounds, 1.8% hits; in the data active = inhibition mostly above about 38%, no sharp cut-off; inactive = mostly below about 40%;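 note: 0% = agonist challenge alone and 100% = reference antagonist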
NTR1 agonist: agonists of human NTR1, primary screen, imaging, U2OS cells, beta-arrestin-GFP, high content; NTR1-U2OS beta-arrestin-GFP spot imaging, agonist mode; Neurotensin receptor type 1 (Homo sapiens), P30989; 330,000 compounds, 0.17% hits; AID 493036, 2011; activation, % at 20 µM;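 active = activation at or above 40% of the spot to cytoplasm intensity ratio, with at least 20 cells analyzed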;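 note: 0% = DMSO without peptide and 100% = 100 nM NTR1 peptide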
TAAR1 agonist: human TAAR1 agonists, primary screen, Fluo-8 calcium fluorescence, CHO RD-HGA16 cells; Trace amine-associated receptor 1 (Homo sapiens), Q96RJ0; vehicle wells 0%, saturating PEA agonist 100%; activation, % at 3 µM; 360,000 compounds, 0.99% hits;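 active = activation above the mean activation of all test compounds in the run plus 3 SD, cut at about 38% in these data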
Target sequence (Q96RJ0 whole entry, looked up): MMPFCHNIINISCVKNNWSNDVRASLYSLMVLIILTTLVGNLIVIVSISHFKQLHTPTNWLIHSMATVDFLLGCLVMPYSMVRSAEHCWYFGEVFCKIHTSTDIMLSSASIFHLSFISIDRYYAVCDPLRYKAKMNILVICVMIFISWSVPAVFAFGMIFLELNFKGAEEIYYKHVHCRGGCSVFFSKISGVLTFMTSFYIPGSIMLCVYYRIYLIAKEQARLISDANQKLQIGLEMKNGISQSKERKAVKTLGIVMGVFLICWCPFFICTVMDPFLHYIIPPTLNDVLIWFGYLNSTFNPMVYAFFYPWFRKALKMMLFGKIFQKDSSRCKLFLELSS
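Benchmarks: low control DMSO, high control PEA (EC100); System: CHO RD-HGA16 cells carrying human TAAR1 plus Gα16; Detection: Fluo-8 fluorescence, 5 s baseline then 140 s kinetic read; Schedule: 17-24 h plating, Fluo-8 75 min 37 °C, 30 min RT; Read-out basis: % activation from peak over basal fluorescence ratio, DMSO-to-PEA scaled.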
TAAR1 antagonist: human TAAR1 antagonists, primary screen, Fluo-8 calcium fluorescence, CHO RD-HGA16 cells; 360,000 compounds, 1.5% hits; Trace amine-associated receptor 1 (Homo sapiens), Q96RJ0; antagonist; inhibition, % at 3 µM;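 active = inhibition above a per-plate cutoff, the mean inhibition of test compounds on that plate plus 3 SD, cut at about 49% in these data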;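 note: 0% = DMSO plus EC80 beta-PEA response and 100% = DMSO alone without agonist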
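Test system – hTAAR1-expressing CHO RD-HGA16 cells, Gα16-coupled · Reagent – β-PEA at EC80 concentration, post-compound challenge · Compound dosing – 3 µM, single point · Timing – 140 s kinetic read after compound, 140 s after agonist · Detection – Fluo-8 intracellular calcium dye fluorescence, real-time kinetic reads · Control set – DMSO and EC80 PEA controls · Repeats – n of 1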
OX1R antag-2: OX1R (HCRTR1) antagonists, primary screen, fluorescence, CHO/OX1R cells, Fluo-8 calcium, orexin A. Fluo-8 calcium fluorescence. 330,000 compounds, 0.43% hits. Orexin/Hypocretin receptor type 1 (Homo sapiens), O43613. inhibition, % at 5 µM;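 active = inhibition above its plate's threshold, mean inhibition of all tested compounds on the plate plus 3 SD, cut at about 37% in these data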;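 note: 0% = orexin A challenge wells and 100% = SB-334867-A antagonist wells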
Starred values were filed as active, the others as inactive; nt = not tested or not shown. The list is not random: actives were taken first. Their share in the collection is about 4%.

SMILES	CHO parental Ca	OX1R antag-1	NTR1 agonist	TAAR1 agonist	TAAR1 antagonist	OX1R antag-2
COC(=O)c1sccc1NS(=O)(=O)c1ccccc1[N+](=O)[O-]	nt	nt	0	0	-21	nt
C[C@@H]1CN([C@@H](C)CO)C(=O)CCCn2nncc2CO[C@@H]1CN(C)C(=O)C1CC1	nt	nt	nt	1	22	nt
O=C(Nc1ccccc1)OCCCc1ccccc1	-15	10	2	-2	-16	-19
O=c1c2c([N+](=O)[O-])cc([N+](=O)[O-])cc2sn1Cc1ccccc1	54*	35	4	32	28	71*
Cc1ccc(-n2nnnc2C(Cl)(Cl)c2nnnn2-c2ccc(C)cc2)cc1	48*	19	21	33	26	55*
CC(C)CCN(C(=O)c1ccc(Br)cc1)c1c(N)n(Cc2ccccc2)c(=O)[nH]c1=O	-7	8	2	13	-1	-38
O=C(CSc1nc2ccccc2c(=O)n1Cc1ccco1)c1ccc(F)cc1	7	12	7	10	50*	-22
Oc1ccc(N=Nc2ccc3ccccc3c2)cc1	43*	-1	11	0	13	5
O=C(Nc1ccccc1)c1ccc[n+](Cc2ccc([N+](=O)[O-])cc2)c1	-8	63*	-2	3	-5	-11
COC(=O)c1cc2c(c3c4cc(C)ccc4n(S(=O)(=O)c4ccccc4)c13)C(=O)N(Cc1ccc(C(F)(F)F)cc1)C2	nt	nt	nt	1	-20	nt
COc1ccc(-c2cc(C(=O)OCC(=O)NC3CC3)c3ccccc3n2)cc1	-12	15	-2	19	-11	-12
CC(=O)Nc1nc(-c2ccc3c(c2)CC(C)N3C(=O)C2CC2)c(C)s1 (stereo not drawn)	-21	16	-1	3	21	-19
CCc1nnc(N/N=C/c2cc(C)c(C)cc2C)n1N	nt	nt	0	1	13	nt
O=C(CSc1nnc2n1CCCN2)c1ccc([N+](=O)[O-])cc1	-21	51*	1	1	-12	-15
O=C(C(=O)N1CCC(CNS(=O)(=O)c2ccc(F)cc2)CC1)c1cccs1	nt	nt	nt	4	-7	nt
Cn1c2c(c(=O)n(C)c1=O)C(C(F)(F)F)(C(F)(F)F)N=C(c1ccc(Cl)cc1)N2	17	56*	2	nt	nt	9
Cc1ccc(S(=O)(=O)Nc2ccccc2-c2ccccc2NS(=O)(=O)c2ccc(C)cc2)cc1	-5	59	24	0	49*	-10
O=[N+]([O-])c1cccc(Nc2c([N+](=O)[O-])ccc3nonc23)c1	-4	-9	0	2	-17	-10
O=C(O)c1ccc(N=Nc2c(O)[nH]c3ccc(Br)cc23)cc1	8	-8	2	-1	-14	-2
COc1ccccc1/C=C/C(=O)OCC(=O)c1c[nH]c2ccccc12	-10	42*	2	1	19	18
CCOc1ccccc1N1CCN(C(=O)c2cc(S(=O)(=O)N3CCCCC3)ccc2C)CC1	-23	-4	1	28	55*	-16
CCOC(=O)C1CCN(C(=O)COc2ccc(Br)cc2Br)CC1	-6	16	2	12	-5	-24
CCn1c(N2CCN(S(=O)(=O)c3ccc(OC)cc3)CC2)nc2ccccc21	5	7	0	34	49*	-3
C=CCn1c(C)cc(C(=O)CSc2nc3ccccc3c(=O)[nH]2)c1C	55*	61*	8	17	67*	55*
O=C(c1ccco1)N1CCN(Cc2nc3ccc([N+](=O)[O-])cc3c(=O)n2-c2ccccc2F)CC1	-10	9	-2	18	69*	-7
Cc1ccccc1-c1cc(C(=O)Nc2sc(C(=O)OC(C)C)c(C)c2C#N)c2ccccc2n1	1	45*	23	16	25	-11
O=S(=O)(/N=S1\CC=CCN1S(=O)(=O)c1ccccc1)c1ccccc1 (stereo not drawn)	nt	nt	nt	67*	-8	nt
COCOCCn1cc(CN2CCS(=O)(=O)N(Cc3ccc(-c4ccc(Cl)cc4)cc3)C(CC(C)C)C2=O)nn1 (stereo not drawn)	nt	nt	nt	5	24	nt
